From ChEMBL document CHEMBL1765010, “Reversible competitive α-ketoheterocycle inhibitors of fatty acid amide hydrolase containing additional conformational constraints in the acyl side chain: orally active, long-acting analgesics” (J Med Chem, 2011)
pKi: −log10 of the molar value. Activity calls are given as the source filed them. The calls are words filed in the database; no cut-off is given here.

Columns and labels:
Mus musculus [1] = experiment: Inhibition of FAAH in C57Bl/6J mouse liver assessed as increase of 2-arachidonoylglycerol level at 30 mg/kg, ip after 1 hr relative to control; format: functional; details: route intraperitoneal
Mus musculus [2] = experiment: Inhibition of FAAH in C57Bl/6J mouse brain assessed as increase of N-palmitoyl ethanolamine level at 50 mg/kg, po; format: functional, organism-based; design: dose 50 mg/kg; details: TDE = time-dependent effect
Procedure, shortened: (§1)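 Male C57Bl/6J mice (<6 months, 20–28 g) given a single oral dose as a PEG300 solution. Brains were homogenized in CHCl3:MeOH:Tris pH 8.0 containing deuterated internal standards. The organic extract was analysed by reverse-phase C18 LC–ESI triple-quadrupole MS for anandamide, PEA, OEA and 2-AG. Dose series (10, 25, 50 mg/kg) was sampled at 1 h; the 50 mg/kg time course ran to 9 h. Three mice per group in the i.p./p.o. comparison.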

Mus musculus [3] = experiment: Toxicity in C57BL/6 mouse assessed as hypothermia at 50 mg/kg, po; format: organism-based; design: dose 50 mg/kg, route oral; details: in vivo
Mus musculus [4] = experiment: Analgesic activity in C57BL/6 mouse chronic constriction injury model assessed as reversal of von Frey filament-induced mechanical allodynia at 50 mg/kg, po measured up to 6 hrs; format: functional, organism-based; design: dose 50 mg/kg
Procedure, shortened: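 Male C57BL/6 mice with sciatic nerve chronic constriction injury (two silk ligatures, isoflurane anesthesia), tested from 10 days post-surgery after 2 days of apparatus habituation. Single oral dose in PEG300 or vehicle. Blinded observer tested ipsilateral and contralateral paws at 1, 3, 6 and 9 h: von Frey up-down method (0.16–6.0 g filaments, 5 stimuli each) and acetone-induced cold response. n = 9–10; mean ± SEM.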

[5] = biological target: T1, Fatty-acid amide hydrolase 1 (Rattus norvegicus, UniProt P97612); experiment: Inhibition of rat recombinant FAAH expressed in Escherichia coli assessed as [14C]-labeled oleamide to oleic acid conversion
T1 sequence (P97612 whole entry): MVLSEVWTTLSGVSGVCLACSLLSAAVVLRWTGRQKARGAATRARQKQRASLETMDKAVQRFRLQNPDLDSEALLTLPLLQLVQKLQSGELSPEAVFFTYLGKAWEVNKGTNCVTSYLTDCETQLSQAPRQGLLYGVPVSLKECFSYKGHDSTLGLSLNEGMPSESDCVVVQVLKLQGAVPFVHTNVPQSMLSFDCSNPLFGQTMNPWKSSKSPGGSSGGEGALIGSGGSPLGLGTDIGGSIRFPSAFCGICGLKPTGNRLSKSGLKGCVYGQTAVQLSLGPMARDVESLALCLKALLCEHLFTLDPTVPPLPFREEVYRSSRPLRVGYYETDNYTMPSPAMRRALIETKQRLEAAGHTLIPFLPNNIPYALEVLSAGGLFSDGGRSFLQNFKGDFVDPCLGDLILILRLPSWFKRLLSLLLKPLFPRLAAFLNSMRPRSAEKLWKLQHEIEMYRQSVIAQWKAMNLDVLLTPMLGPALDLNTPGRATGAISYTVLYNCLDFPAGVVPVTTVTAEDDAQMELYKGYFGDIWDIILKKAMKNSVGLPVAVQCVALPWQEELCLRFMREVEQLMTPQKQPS

Mus musculus [6] = experiment: Inhibition of FAAH in C57Bl/6J mouse brain assessed as increase of N-palmitoyl ethanolamine level at 50 mg/kg, po after 1 hr relative to control; format: functional
Procedure, shortened: (§2)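 Male C57Bl/6J mice (<6 months, 20–28 g) given compound orally as a PEG300 solution at 10, 25 or 50 mg/kg, with 3 mice per group in the 50 mg/kg p.o. comparison; brains collected 1 h post-dose. Lipids extracted in CHCl3:MeOH:Tris pH 8.0 with deuterated internal standards, then measured by C18 LC-ESI-MS/MS relative to vehicle-treated mice.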

Mus musculus [7] = experiment: Inhibition of FAAH in po dosed C57Bl/6J mouse brain assessed as increase of anandamide level after 1 hr relative to control; format: functional, organism-based; procedure, shortened: as §1
Mus musculus [8] = experiment: Toxicity in C57BL/6 mouse assessed as hypomotility at 50 mg/kg, po; format: organism-based; design: dose 50 mg/kg, route oral; details: in vivo
Mus musculus [9] = experiment: Inhibition of FAAH in C57Bl/6J mouse brain assessed as increase of anandamide level at 25 to 50 mg/kg, po after 1 hr relative to control; format: functional; details: dose mg/kg 25-50; procedure, shortened: as §2

`O=C(c1ncc(-c2ccccn2)o1)[C@H]1CCc2cc(Oc3ccccc3)ccc2C1` was tested, and the “fold change (FC)” value (Mus musculus [1]) was 0.8, the Activity (Mus musculus [2]) was “tde” and the Activity (Mus musculus [3]) was “Non-toxic”. The Activity (Mus musculus [4]) was “Active”, the pKi [5] was 8.36 and the fold change (FC) (Mus musculus [6]) was 7.7. For the same compound, the Activity (Mus musculus [7]) was “Dose-dependent effect”, the Activity (Mus musculus [8]) was “Non-toxic” and the “fold change (FC)” value (Mus musculus [9]) was 12.
